Assay outcomes from PubChem BioAssay.
Compounds with a hit are over-represented: about 6.7% of the library has one in this group of screens.
PREPL inhibitor: human PREPL enzyme inhibition. Q4J6C6. recombinant PREPL, fluorescence polarization activity-based probe. inhibition, % at 5.96 µM. hit rate 0.68% among 320,000. AID 2751; in the data active = inhibition above about 43%;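 note: 0% = enzyme with DMSO and 100% = wells lacking enzyme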
Target sequence (Q4J6C6 whole entry, looked up): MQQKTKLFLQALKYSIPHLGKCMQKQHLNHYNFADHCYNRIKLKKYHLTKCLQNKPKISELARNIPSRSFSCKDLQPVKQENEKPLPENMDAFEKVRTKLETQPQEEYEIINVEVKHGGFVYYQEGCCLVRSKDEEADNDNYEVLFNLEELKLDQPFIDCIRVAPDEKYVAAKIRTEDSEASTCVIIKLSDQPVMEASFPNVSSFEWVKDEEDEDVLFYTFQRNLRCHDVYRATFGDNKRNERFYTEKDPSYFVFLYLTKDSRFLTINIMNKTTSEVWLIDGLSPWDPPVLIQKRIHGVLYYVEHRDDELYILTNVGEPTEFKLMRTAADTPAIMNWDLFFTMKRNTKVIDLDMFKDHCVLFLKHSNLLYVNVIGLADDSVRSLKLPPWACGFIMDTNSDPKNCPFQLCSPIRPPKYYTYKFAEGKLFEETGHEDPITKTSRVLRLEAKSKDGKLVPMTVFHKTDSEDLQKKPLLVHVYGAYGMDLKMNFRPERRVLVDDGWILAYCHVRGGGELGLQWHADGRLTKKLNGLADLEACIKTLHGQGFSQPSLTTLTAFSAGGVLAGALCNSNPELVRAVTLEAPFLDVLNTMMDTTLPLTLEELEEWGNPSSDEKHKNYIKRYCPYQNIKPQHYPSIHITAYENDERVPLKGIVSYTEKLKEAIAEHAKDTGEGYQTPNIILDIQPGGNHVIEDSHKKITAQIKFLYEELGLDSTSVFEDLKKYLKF
CHOP inhibitor: blocks CHOP induction under ER stress; AID 2732; inhibition, % at 10 µM; CHO-K1 CHOP-promoter luciferase, tunicamycin-induced, 15-18 h; hit rate 3.8% among 220,000;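 active = compounds that reduced the stress-induced luciferase reporter signal by more than about 70% of percent inhibition, limit read from the data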;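 note: 0% = tunicamycin plus vehicle and 100% = wells without tunicamycin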
GRIN3A LBD mod: modulates the human NR3A ligand-binding domain; AID 1259313; Tm shift relative to glycine control, % at 25 µM; hit rate 2.5% among 340,000; NR3A LBD differential scanning fluorimetry, Tm shift; 0% = protein alone, 100% = glycine-bound protein;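 active = melting temperature shift of at least 10% of the positive control shift, at one fixed dose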
T cruzi inh: T. cruzi replication inhibition; hit rate 1.4% among 300,000; inhibition, % (test concentration not listed); T. cruzi beta-gal in NIH3T3, luminescence, 90 h;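 active = mean inhibition across valid replicates above about 55%, limit read from the data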;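 note: signal also drops with host cell toxicity which is not excluded here; 0% = plate median of DMSO wells and 100% = zero luminescence signal; higher percent means less beta-gal luminescence so fewer parasites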
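System – NIH/3T3 host cells with β-galactosidase reporter T. cruzi · Doses – single 50 nL compound addition per well in DMSO · Reagent – 5000 T. cruzi trypomastigotes/well · Medium – Low-serum DMEM with 2% FBS · Timing – ≥90 h infection period, 3 h prior cell attachment · Evaluation – parasite load inhibition, % · Technique – GalScreen luminescence, 60 min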
Beta apoptosis: blocks beta cell apoptosis; INS-1E cytokine-induced death, ATP luminescence, 48 h; percent of positive-control rescue, neutral wells zero; protection from apoptosis, % (no concentration beside the values); hit rate 0.8% among 300,000; AID 435005;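 active = Every replicate reaches about 75%, or at least half do and their mean reaches it too, limit read from the data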;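 note: 0% = cytokine-treated negative control wells and 100% = positive control rescue; higher means more ATP so stronger rescue from cytokine killing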
CSC inhib: blocks cancer stem cells; hit rate 1.1% among 300,000; cancer stem cell-like cells viability, luminescence; inhibition, % at 7.5 µM; in the data active = inhibition above about 75%; tested in HMLE shEcad cells
Starred values were filed as active, the others as inactive.

CC(C)CC(=O)NC(=S)Nc1ccc(NC(=O)c2ccco2)cc1 was read as PREPL inhibitor 2, CHOP inhibitor 12, GRIN3A LBD mod 19*, T cruzi inh -3, Beta apoptosis -1 and CSC inhib -3.
Screening Cc1ccc(CC(=O)Nc2cc([N+](=O)[O-])ccc2F)cc1 returned PREPL inhibitor 12, CHOP inhibitor -8, GRIN3A LBD mod -4, T cruzi inh -18, Beta apoptosis -6 and CSC inhib -6.
Screening FC(F)(F)c1cc(-c2cccs2)nc(-n2cc(Cl)cn2)n1 returned PREPL inhibitor 6, CHOP inhibitor 85*, GRIN3A LBD mod -1, T cruzi inh 4 and CSC inhib -17.
For CCN(CC)CCNC(=O)COc1ccc(OC)cc1 the results were PREPL inhibitor -8, GRIN3A LBD mod -2, T cruzi inh -16, Beta apoptosis -4 and CSC inhib -5.
For Nc1ccc(-c2nc3ccc(-c4nc5ccccc5o4)cc3[nH]2)cc1 the results were PREPL inhibitor 28, CHOP inhibitor -22, GRIN3A LBD mod 18*, T cruzi inh 11, Beta apoptosis 18 and CSC inhib -13.
Screening Cn1cc(/C=C/c2cc[n+](C)cc2)c2cc(F)ccc21 returned PREPL inhibitor 21, GRIN3A LBD mod -4, T cruzi inh 48, Beta apoptosis 69 and CSC inhib -8.
For Cc1cc(NC(=O)CC(C)(C)C)nc2c1c(=O)oc1ccccc12 the results were PREPL inhibitor 10, CHOP inhibitor 74*, GRIN3A LBD mod -11 and T cruzi inh 42.
Screening CC1=C(C(=O)OCc2ccccc2)C(c2ccc3c(c2)OCO3)NC(=O)N1CCCC(=O)O (centres undefined) returned PREPL inhibitor 3, GRIN3A LBD mod 0, T cruzi inh 5, Beta apoptosis -6 and CSC inhib 3.
For COCCNC(=O)c1c(NC(=O)c2nc(SC)ncc2Cl)sc2c1CCCC2 the results were PREPL inhibitor 24, CHOP inhibitor 65, GRIN3A LBD mod 0 and T cruzi inh 17.
Screening CC1(C)Cc2ccccc2-c2nnc(SCC(=O)N3CCc4ccccc43)n21 returned PREPL inhibitor 0, CHOP inhibitor 77*, GRIN3A LBD mod 0, T cruzi inh 8, Beta apoptosis -4 and CSC inhib 4.
`COc1ccccc1CNCC(=O)N1CC(=O)Nc2ccccc21` gave PREPL inhibitor 5, CHOP inhibitor 0, GRIN3A LBD mod 1, T cruzi inh -9, Beta apoptosis 3 and CSC inhib -15.
Screening O=[N+]([O-])c1ccc(N=Nc2c(O)[nH]c3ccc(F)cc23)cc1 returned PREPL inhibitor 25, GRIN3A LBD mod 19*, T cruzi inh 5, Beta apoptosis 35 and CSC inhib 45.
For O=C(O)c1ccc(N2C(=O)C3ON(c4ccccc4)C(c4ccccc4F)C3C2=O)cc1 (centres undefined) the results were PREPL inhibitor 4, CHOP inhibitor 11, GRIN3A LBD mod -1, T cruzi inh -15, Beta apoptosis 2 and CSC inhib 1.
For Cc1ccc(-c2csc(NC(=O)c3cccc([N+](=O)[O-])c3)n2)cc1 the results were PREPL inhibitor 0, CHOP inhibitor 23, GRIN3A LBD mod 25*, T cruzi inh -2 and Beta apoptosis 1.
Screening O=C(CC(Sc1ccc(Br)cc1)C(=O)O)c1ccc(Br)cc1 (centres undefined) returned PREPL inhibitor -3 and T cruzi inh 55*.
Screening COc1cnc(-c2ccccn2)nc1Sc1ccccc1Cl returned PREPL inhibitor 22, CHOP inhibitor 46, GRIN3A LBD mod -1, T cruzi inh 60*, Beta apoptosis 86* and CSC inhib 4.
CC[C@@H](C(=O)[C@@H](C)[C@@H](O)[C@H](C)CCc1ccc(C)c(O)c1C(=O)O)[C@H]1O[C@](CC)([C@H]2CC[C@](O)(CC)[C@H](C)O2)C[C@@H]1C was read as PREPL inhibitor 7, GRIN3A LBD mod -13, T cruzi inh 37, Beta apoptosis 97* and CSC inhib 117*.
CCSc1nc(C)cc(C)c1S(=O)(=O)c1ccccc1C was read as PREPL inhibitor -4, CHOP inhibitor 71*, GRIN3A LBD mod -11, T cruzi inh 25 and CSC inhib 2.
CC(C)C(=O)NC(NC(=O)C(C)C)c1ccc([N+](=O)[O-])cc1 was read as PREPL inhibitor 2, CHOP inhibitor 2, GRIN3A LBD mod 1, T cruzi inh -3, Beta apoptosis -7 and CSC inhib -12.
